Molecules are shown by their SMILES.

Series [1] relates to Hepatitis C virus. Put plainly: Antiviral activity against HCV infected in human clone A cells. The format is functional, Hepacivirus hominis. Summed up:
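Clone A replicon cells seeded at 1500 cells/well. Compounds serially diluted in G418-free culture medium and added, then incubated 4 days at 37 °C in 5% CO2. HCV RNA quantified by real-time RT-PCR as ΔCt relative to the mean no-drug control.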

For series [2], the system named is CCRF-CEM. Put plainly: Cytotoxicity against human CEM cells assessed as inhibition of ribosomal DNA up to 100 uM. The format is cell-based. Summed up: (§1)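 CEM or HepG2 cells at 1 × 10^4 per well, compound serially diluted from 100 μM, 14 days at 37 °C, 5% CO2. Medium with compound renewed on days 7 and 11. Total DNA extracted; mitochondrial COXII DNA and rDNA measured by multiplex quantitative PCR. ΔCt converted to log reduction, inhibition relative to untreated cells, and the 90% inhibitory concentration reported.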

Series [3] deals with CCRF-CEM. Put plainly: Cytotoxicity against human CEM cells assessed as inhibition of mitochondrial DNA up to 100 uM. It is filed as cell-based. The gist of the method:
as §1

The subject of series [4] is Hepatitis C virus. Put plainly: Antiviral activity against HCV expressing NS5B polymerase S282T mutation infected in clone A cells. It is filed as functional, Hepacivirus hominis. Summed up:
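Replicon cells seeded at 1500 (clone A) or 3000 (ET-lunet) per well. Serially diluted compound added in medium without G418, 4 days at 37 °C, 5% CO2. HCV RNA measured by real-time RT-PCR as ΔCt versus no-drug control. EC90 calculated; fold change of S282T mutant versus wild-type replicon EC90. At least three independent experiments.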

Series [5] concerns Hepatitis C virus. Put plainly: Antiviral activity against HCV infected in human ET-lunet cells. It is filed as functional, Hepacivirus hominis. Summed up:
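ET-lunet replicon cells seeded at 3000 cells/well. Compounds serially diluted in culture medium without G418 and added to cells, which were incubated 4 days at 37 °C in 5% CO2. HCV RNA replication measured by quantitative real-time RT-PCR as ΔCt against the mean no-drug control threshold cycle. EC90, the concentration giving 90% inhibition, was calculated.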

The nature of series [6]: Cytotoxicity against human HepG2 cells assessed as inhibition of mitochondrial DNA. The format is cell-based. Summed up:
as §1

Series [7] in a line: Cytotoxicity against human HepG2 cells assessed as inhibition of ribosomal DNA. It is filed as cell-based. Summed up:
as §1

Series [8] has as its system Hepatitis C virus NS5B S96T/N142T mutant. The experiment in a line: Antiviral activity against HCV expressing NS5B polymerase S96T/N142T mutation infected in human ET-lunet cells.

As a reminder, the EC90 is the point of the concentration-response curve where the effect stands at 90%. For `CC(C)OC(=O)[C@H](C)N[P@](=O)(OC[C@H]1O[C@@H](n2ccc(=O)[nH]c2=O)[C@](C)(F)[C@@H]1O)Oc1ccccc1` [SOFOSBUVIR], the EC90 in series [1] turned out to be 0.42 µM; in series [4], 7.8 µM; in series [5], 0.23 µM; in series [8] it was 0.11 µM. For the same compound, the Activity entry in series [2] and in series [3] was “Non-toxic” in each case. Further, the CC90 worked out at 72.1 µM in series [6] and 68.6 µM in series [7].

Regarding `CC(C)OC(=O)[C@H](C)N[P@@](=O)(OC[C@H]1O[C@@H](n2ccc(=O)[nH]c2=O)[C@](C)(F)[C@@H]1O)Oc1ccccc1`, the EC90 in series [1] (Hepatitis C virus) was 7.5 µM; in series [4] it was > 100 µM; in series [5], 3.3 µM; in series [8] it was 1.3 µM. Also, the Activity result in series [2] and in series [3] was “Non-toxic” in each case.

The record behind these values is ChEMBL document CHEMBL1255219, “Discovery of a β-d-2'-deoxy-2'-α-fluoro-2'-β-C-methyluridine nucleotide prodrug (PSI-7977) for the treatment of hepatitis C virus” (J Med Chem, 2010).
